Assay results of several laboratories.
Protocols differ between the studies behind these lines.
Action: inhibitor
CDK2: Cyclin-dependent kinase 2 (CDK2, Homo sapiens, UniProt P24941)
PARP2: Poly [ADP-ribose] polymerase 2 (PARP2, Homo sapiens, UniProt Q9UGN5)

SMILES | target | test | IC50
CCNc1ccc(C(N)=O)cn1 | Nicotinamide N-methyltransferase (NNMT, Homo sapiens, UniProt P40261) | enzyme activity in cells | > 31600 nM
Cc1n[nH]c2ccc3nc(-c4ccc(C(=O)NCCN(C)C)cc4)c4c(c3c12)CCC(F)(F)C4 | CDK2 | enzyme activity | 594 nM
O=c1[nH]c2c(nnn2Cc2ccc(C(F)(F)F)cc2)c2ccc(F)cc12 | PARP2 | enzyme activity | > 10000 nM
CC(=O)N1C(=O)NC(C)=C(C(=O)OCc2ccccc2)C1c1cccc([N+](=O)[O-])c1 (racemic) | Voltage-dependent L-type calcium channel subunit alpha-1C (Cacna1c, Rattus norvegicus, UniProt P22002) | ion current, patch clamp | 2600 nM
O=c1[nH]c2c(nnn2Cc2ccccc2)c2ccc(F)cc12 | PARP2 | enzyme activity | > 10000 nM
Cn1cc(C2=C(c3cn(CCCSC(=N)N)c4ccccc34)C(=O)NC2=O)c2ccccc21 | Serine/threonine-protein kinase VRK1 (VRK1, Homo sapiens, UniProt Q99986) | enzyme activity | 644 nM
Cc1n[nH]c2ccc3nc(-c4ccc(C(=O)NCCN(C)C)cc4F)c4c(c3c12)CCCC4 | CDK2 | enzyme activity | 80 nM
CCc1ccc(Cn2nnc3c4ccc(F)cc4c(=O)[nH]c32)cc1 | PARP2 | enzyme activity, fluorescence | > 10000 nM
CN(C)CCNC(=O)c1ccc(-c2nc3ccc4[nH]ncc4c3c3c2CC(F)(F)CC3)cc1 | CDK2 | enzyme activity | 109 nM
CCCCCn1nnc2c3ccc(F)cc3c(=O)[nH]c21 | PARP2 | enzyme activity | > 10000 nM
NC/C(=C\F)COc1cccc(Cn2c(=S)[nH]c(=O)c3[nH]cnc32)c1 | Sodium channel protein type 5 subunit alpha (SCN5A, Homo sapiens, UniProt Q14524) | ion current | > 100000 nM
Cc1n[nH]c2ccc3nc(-c4ccc(C(=O)NCCN5CCCC5)cc4)c4c(c3c12)CCCC4 | CDK2 | enzyme activity | 310 nM
